Reference: ChEMBL document CHEMBL2384906, “Biological activity, design, synthesis and structure activity relationship of some novel derivatives of curcumin containing sulfonamides” (Eur J Med Chem, 2013)
In brackets after ≈: the same amount, converted by molar mass. Activity calls are given as the source filed them. The rule behind the calls is not given here.

Experiments:
Staphylococcus aureus [1] = test: Antimicrobial activity against Staphylococcus aureus ATCC 11632 after 24 hrs by broth micro serial dilution method; format: functional; details: ATCC 11632, 24 h
Method in brief: (§1)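 This was broth microdilution in autoclaved Mueller-Hinton broth. 150 µL of compound per well was serially diluted […], and 50 µL of test organism was added. Plates were incubated 24 h at 37 °C and optical density was read.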

Curvularia lunata [2] = test: Antifungal activity against Curvularia lunata MTCC 581 assessed as zone of inhibition at 40 uM after 48 hrs by disc diffusion method; format: functional; details: MTCC 581, 48 h, read-out: IZ
Method in brief: (§2)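 Spores from 4-day potato dextrose agar cultures, suspended in sterile water at 1.5 × 10⁵ CFU/mL. 0.2 mL was spread on potato dextrose agar. 5 mm filter-paper discs soaked with test compound were laid on the lawn. Incubation was 48 h at 28 °C, then the inhibition zone was measured in mm. Fluconazole was the positive control and acetone the negative control.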

Bacillus cereus [3] = test: Antimicrobial activity against Bacillus cereus MTCC 7350 assessed as diameter of inhibition zone at 80 uM after 24 hrs by Kirby -Baur disc diffusion method; format: functional; details: MTCC 7350, 24 h, read-out: DIZ
Method in brief: (§3)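 Kirby-Bauer disc diffusion was used. Acetone stocks (160 µM) were serially doubled down to 80, 40 and 20 µM. 4 µL of each went onto 5 mm sterile paper discs, which were dried 30 min at 50 °C. Inoculum was 1.5 × 10⁸ CFU/mL diluted to 3 × 10² CFU/mL, and 50 µL was spread on Mueller-Hinton agar. After 24 h at 37 °C the inhibition-zone diameter was measured. Ciprofloxacin served as positive control.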

Curvularia lunata [4] = test: Antifungal activity against Curvularia lunata MTCC 581 after 48 hrs; format: functional; details: MTCC 581, 48 h
Curvularia lunata [5] = test: Antifungal activity against Curvularia lunata MTCC 581 assessed as zone of inhibition at 80 uM after 48 hrs by disc diffusion method; format: functional; details: MTCC 581, 48 h, read-out: IZ; method in brief: as §2
Aspergillus niger [6] = test: Antifungal activity against Aspergillus niger MTCC 1108 assessed as zone of inhibition at 40 uM after 48 hrs by disc diffusion method; format: functional; details: MTCC 1108, 48 h, read-out: IZ; method in brief: as §2
Aspergillus niger [7] = test: Antifungal activity against Aspergillus niger MTCC 1108 after 48 hrs; format: functional; details: MTCC 1108, 48 h
Staphylococcus aureus [8] = test: Antimicrobial activity against Staphylococcus aureus ATCC 11632 assessed as diameter of inhibition zone at 40 uM after 24 hrs by Kirby -Baur disc diffusion method; format: functional; details: ATCC 11632, 24 h, read-out: DIZ; method in brief: as §3
Bacillus cereus [9] = test: Antimicrobial activity against Bacillus cereus MTCC 7350 after 24 hrs by broth micro serial dilution method; format: functional; details: MTCC 7350, 24 h; method in brief: as §1
Staphylococcus aureus [10] = test: Antimicrobial activity against Staphylococcus aureus ATCC 11632 assessed as diameter of inhibition zone at 80 uM after 24 hrs by Kirby -Baur disc diffusion method; format: functional; details: ATCC 11632, 24 h, read-out: DIZ; method in brief: as §3
Aspergillus flavus [11] = test: Antifungal activity against Aspergillus flavus MTCC 1021 after 48 hrs; format: functional; details: MTCC 1021, 48 h
Trichoderma viride [12] = test: Antifungal activity against Trichoderma viride MTCC 1107 after 48 hrs; format: functional; details: MTCC 1107, 48 h
Bacillus cereus [13] = test: Antimicrobial activity against Bacillus cereus MTCC 7350 assessed as diameter of inhibition zone at 20 uM after 24 hrs by Kirby -Baur disc diffusion method; format: functional; details: MTCC 7350, 24 h, read-out: DIZ; method in brief: as §3
Salmonella typhi [14] = test: Antimicrobial activity against Salmonella typhi ATCC 23564 assessed as diameter of inhibition zone at 40 uM after 24 hrs by Kirby -Baur disc diffusion method; format: functional, Salmonella enterica subsp. enterica serovar Typhi; details: Salmonella enterica, ATCC 23564, 24 h; read-out: DIZ
Salmonella typhi [15] = test: Antimicrobial activity against Salmonella typhi ATCC 23564 assessed as diameter of inhibition zone at 20 uM after 24 hrs by Kirby -Baur disc diffusion method; format: functional, Salmonella enterica subsp. enterica serovar Typhi; details: Salmonella enterica, ATCC 23564, 24 h; read-out: DIZ
Pseudomonas aeruginosa [16] = test: Antimicrobial activity against Pseudomonas aeruginosa ATCC 15499 assessed as diameter of inhibition zone at 80 uM after 24 hrs by Kirby -Baur disc diffusion method; format: functional; details: ATCC 15499, 24 h, read-out: DIZ; method in brief: as §3
Staphylococcus aureus [17] = test: Antimicrobial activity against Staphylococcus aureus ATCC 11632 assessed as diameter of inhibition zone at 20 uM after 24 hrs by Kirby -Baur disc diffusion method; format: functional; details: ATCC 11632, 24 h, read-out: DIZ; method in brief: as §3
Aspergillus flavus [18] = test: Antifungal activity against Aspergillus flavus MTCC 1021 assessed as zone of inhibition at 40 uM after 48 hrs by disc diffusion method; format: functional; details: MTCC 1021, 48 h, read-out: IZ; method in brief: as §2
Bacillus cereus [19] = test: Antimicrobial activity against Bacillus cereus MTCC 7350 assessed as diameter of inhibition zone at 40 uM after 24 hrs by Kirby -Baur disc diffusion method; format: functional; details: MTCC 7350, 24 h, read-out: DIZ; method in brief: as §3
Trichoderma viride [20] = test: Antifungal activity against Trichoderma viride MTCC 1107 assessed as zone of inhibition at 20 uM after 48 hrs by disc diffusion method; format: functional; details: MTCC 1107, 48 h, read-out: IZ; method in brief: as §2
Salmonella typhi [21] = test: Antimicrobial activity against Salmonella typhi ATCC 23564 assessed as diameter of inhibition zone at 80 uM after 24 hrs by Kirby -Baur disc diffusion method; format: functional, Salmonella enterica subsp. enterica serovar Typhi; details: Salmonella enterica, ATCC 23564, 24 h; read-out: DIZ
Trichoderma viride [22] = test: Antifungal activity against Trichoderma viride MTCC 1107 assessed as zone of inhibition at 40 uM after 48 hrs by disc diffusion method; format: functional; details: MTCC 1107, 48 h, read-out: IZ; method in brief: as §2
Aspergillus niger [23] = test: Antifungal activity against Aspergillus niger MTCC 1108 assessed as zone of inhibition at 80 uM after 48 hrs by disc diffusion method; format: functional; details: MTCC 1108, 48 h, read-out: IZ; method in brief: as §2
Curvularia lunata [24] = test: Antifungal activity against Curvularia lunata MTCC 581 assessed as zone of inhibition at 20 uM after 48 hrs by disc diffusion method; format: functional; details: MTCC 581, 48 h, read-out: IZ; method in brief: as §2
Aspergillus flavus [25] = test: Antifungal activity against Aspergillus flavus MTCC 1021 assessed as zone of inhibition at 80 uM after 48 hrs by disc diffusion method; format: functional; details: MTCC 1021, 48 h, read-out: IZ; method in brief: as §2
HeLa = test: Cytotoxicity against human HeLa cells after 24 hrs by MTT assay; format: functional, cell-based
Method in brief: (§4)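 The MTT assay seeded 5 × 10⁴ cells per well and grew them 24 h in RPMI 1640 with compound at 2.5–200 µM. Medium without cells was the blank and adriamycin the positive control. MTT was added for 4 h at 37 °C, formazan was solubilised, and absorbance was read at 570 nm. IC50 is the concentration that cuts viability 50% against untreated cells.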

Pseudomonas aeruginosa [26] = test: Antimicrobial activity against Pseudomonas aeruginosa ATCC 15499 after 24 hrs by broth micro serial dilution method; format: functional; details: ATCC 15499, 24 h; method in brief: as §1
Trichoderma viride [27] = test: Antifungal activity against Trichoderma viride MTCC 1107 assessed as zone of inhibition at 80 uM after 48 hrs by disc diffusion method; format: functional; details: MTCC 1107, 48 h, read-out: IZ; method in brief: as §2
Aspergillus flavus [28] = test: Antifungal activity against Aspergillus flavus MTCC 1021 assessed as zone of inhibition at 20 uM after 48 hrs by disc diffusion method; format: functional; method in brief: as §2
Escherichia coli [29] = test: Antimicrobial activity against Escherichia coli ATCC 35218 assessed as diameter of inhibition zone at 80 uM after 24 hrs by Kirby -Baur disc diffusion method; format: functional; details: ATCC 35218, 24 h, read-out: DIZ; method in brief: as §3
Escherichia coli [30] = test: Antimicrobial activity against Escherichia coli ATCC 35218 assessed as diameter of inhibition zone at 20 uM after 24 hrs by Kirby -Baur disc diffusion method; format: functional; details: ATCC 35218, 24 h, read-out: DIZ; method in brief: as §3
QG-56 = test: Cytotoxicity against human QG56 cells after 24 hrs by MTT assay; format: functional, cell-based; method in brief: as §4
HepG2 = test: Cytotoxicity against human HepG2 cells after 24 hrs by MTT assay; format: functional, cell-based; method in brief: as §4
Salmonella typhi [31] = test: Antimicrobial activity against Salmonella typhi ATCC 23564 after 24 hrs by broth micro serial dilution method; format: functional, Salmonella enterica subsp. enterica serovar Typhi; details: Salmonella enterica, ATCC 23564, 24 h
Pseudomonas aeruginosa [32] = test: Antimicrobial activity against Pseudomonas aeruginosa ATCC 15499 assessed as diameter of inhibition zone at 40 uM after 24 hrs by Kirby -Baur disc diffusion method; format: functional; details: ATCC 15499, 24 h, read-out: DIZ; method in brief: as §3
HCT-116 = test: Cytotoxicity against human HCT116 cells after 24 hrs by MTT assay; format: functional, cell-based; method in brief: as §4
Pseudomonas aeruginosa [33] = test: Antimicrobial activity against Pseudomonas aeruginosa ATCC 15499 assessed as diameter of inhibition zone at 20 uM after 24 hrs by Kirby -Baur disc diffusion method; format: functional; details: ATCC 15499, 24 h, read-out: DIZ; method in brief: as §3
Aspergillus niger [34] = test: Antifungal activity against Aspergillus niger MTCC 1108 assessed as zone of inhibition at 20 uM after 48 hrs by disc diffusion method; format: functional; method in brief: as §2
Escherichia coli [35] = test: Antimicrobial activity against Escherichia coli ATCC 35218 after 24 hrs by broth micro serial dilution method; format: functional; details: ATCC 35218, 24 h; method in brief: as §1
Mus musculus = test: Antiinflammatory activity in mouse assessed as inhibition of carrageenan-induced increase in paw volume at 200 mg/kg administered 1 hr prior to carrageenan challenge measured after 3 hrs relative to control; format: functional
Method in brief: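 Mice were fasted 2 h and placed in groups of five. Controls received saline i.p. Phenylbutazone was given at 100 mg/kg i.p., curcumin at 200 mg/kg i.p., and derivatives at 200 mg/kg. After 1 h, 0.1 mL of 1% carrageenan in saline was injected subplantar into the right hind paw. Paw volume was followed by plethysmometer for 3 h, and % inhibition was calculated as (Vc − Vt)/Vc × 100.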

Escherichia coli [36] = test: Antimicrobial activity against Escherichia coli ATCC 35218 assessed as diameter of inhibition zone at 40 uM after 24 hrs by Kirby -Baur disc diffusion method; format: functional; details: ATCC 35218, 24 h, read-out: DIZ; method in brief: as §3

## COc1cc(/C=C/C(O)=C/C(/C=C/c2ccc(O)c(OC)c2)=N/c2ccc(S(=O)(=O)Nc3cc(C)on3)cc2)ccc1O
Staphylococcus aureus [1]
  MIC: 20 µM (≈ 12.1 µg/mL)
Curvularia lunata [2]
  zone of inhibition at 40 µM: 10 mm
Bacillus cereus [3]
  zone of inhibition at 80 µM: 21 mm
Curvularia lunata [4]
  MIC: 80 µM (≈ 48.3 µg/mL)
Curvularia lunata [5]
  zone of inhibition at 80 µM: 11 mm
Aspergillus niger [6]
  zone of inhibition at 40 µM: 9 mm
Aspergillus niger [7]
  MIC: 40 µM (≈ 24.1 µg/mL)
Staphylococcus aureus [8]
  zone of inhibition at 40 µM: 21 mm
Bacillus cereus [9]
  MIC: 20 µM (≈ 12.1 µg/mL)
Staphylococcus aureus [10]
  zone of inhibition at 80 µM: 24 mm
Aspergillus flavus [11]
  MIC: > 80 µM
Trichoderma viride [12]
  MIC: 80 µM (≈ 48.3 µg/mL)
Bacillus cereus [13]
  zone of inhibition at 20 µM: 13 mm
Salmonella typhi [14]
  zone of inhibition at 40 µM: 17 mm
Salmonella typhi [15]
  zone of inhibition at 20 µM: 12 mm
Pseudomonas aeruginosa [16]
  zone of inhibition at 80 µM: 25 mm
Staphylococcus aureus [17]
  zone of inhibition at 20 µM: 17 mm
Aspergillus flavus [18]
  zone of inhibition at 40 µM: 9 mm
Bacillus cereus [19]
  zone of inhibition at 40 µM: 18 mm
Trichoderma viride [20]
  zone of inhibition at 20 µM: 9 mm
Salmonella typhi [21]
  zone of inhibition at 80 µM: 20 mm
Trichoderma viride [22]
  zone of inhibition at 40 µM: 11 mm
Aspergillus niger [23]
  zone of inhibition at 80 µM: 12 mm
Curvularia lunata [24]
  zone of inhibition at 20 µM: 9 mm
Aspergillus flavus [25]
  zone of inhibition at 80 µM: 11 mm
HeLa
  IC50: 50 µM
Pseudomonas aeruginosa [26]
  MIC: 20 µM (≈ 12.1 µg/mL)
Trichoderma viride [27]
  zone of inhibition at 80 µM: 13 mm
Aspergillus flavus [28]
  inhibition zone (IZ): inactive
Escherichia coli [29]
  zone of inhibition at 80 µM: 27 mm
Escherichia coli [30]
  zone of inhibition at 20 µM: 19 mm
QG-56
  IC50: 50 µM
HepG2
  IC50: 25 µM
Salmonella typhi [31]
  MIC: 20 µM (≈ 12.1 µg/mL)
Pseudomonas aeruginosa [32]
  zone of inhibition at 40 µM: 23 mm
HCT-116
  IC50: 25 µM
Pseudomonas aeruginosa [33]
  zone of inhibition at 20 µM: 17 mm
Aspergillus niger [34]
  inhibition zone (IZ): inactive
Escherichia coli [35]
  MIC: 20 µM (≈ 12.1 µg/mL)
Mus musculus
  inhibition in vivo at 200 mg/kg: 33.8%
Escherichia coli [36]
  zone of inhibition at 40 µM: 21 mm
